In ChEMBL document CHEMBL1145490, “Beta-lactam resistance in Haemophilus parasuis Is mediated by plasmid pB1000 bearing blaROB-1” (2007):
Values after ≈ are worked out from the molar mass of the structure shown.

Experiments:
Type in all cases: functional
Haemophilus parasuis [1] = assay: Antimicrobial activity against Haemophilus parasuis BB 1024; conditions: Glaesserella parasuis
Method in brief: (§1)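 H. parasuis isolates grown on chocolate agar and in Haemophilus test medium broth at 37°C under microaerophilic conditions (5% CO2). Susceptibility was profiled by disk diffusion and broth microdilution in Haemophilus test medium for fastidious bacteria, following a previously described method.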

Haemophilus parasuis [2] = assay: Antimicrobial activity against Haemophilus parasuis BB 1025; conditions: Glaesserella parasuis; method in brief: as §1
Escherichia coli [3] = assay: Antimicrobial activity against Escherichia coli
Escherichia coli [4] = assay: Antimicrobial activity against Escherichia coli pB1000 expressing ROB1 beta lactamase
Haemophilus parasuis [5] = assay: Antimicrobial activity against Haemophilus parasuis BB 1026; conditions: Glaesserella parasuis; method in brief: as §1
Haemophilus parasuis [6] = assay: Antimicrobial activity against Haemophilus parasuis ATCC 19417; conditions: Glaesserella parasuis; method in brief: as §1
Haemophilus parasuis [7] = assay: Antimicrobial activity against Haemophilus parasuis BB 1018; conditions: Glaesserella parasuis; method in brief: as §1
Haemophilus parasuis [8] = assay: Antimicrobial activity against Haemophilus parasuis BB 1019; conditions: Glaesserella parasuis; method in brief: as §1
Haemophilus parasuis [9] = assay: Antimicrobial activity against Haemophilus parasuis BB 1020; conditions: Glaesserella parasuis; method in brief: as §1
Haemophilus parasuis [10] = assay: Antimicrobial activity against Haemophilus parasuis BB 1021; conditions: Glaesserella parasuis; method in brief: as §1
Haemophilus parasuis [11] = assay: Antimicrobial activity against Haemophilus parasuis BB 1022; conditions: Glaesserella parasuis; method in brief: as §1
Haemophilus parasuis [12] = assay: Antimicrobial activity against Haemophilus parasuis BB 1023; conditions: Glaesserella parasuis; method in brief: as §1

Compound	MIC (Haemophilus parasuis [1]) [µg/mL]	MIC (Haemophilus parasuis [2]) [µg/mL]	MIC (Escherichia coli [3]) [µg/mL]	MIC (Escherichia coli [4]) [µg/mL]	MIC (Haemophilus parasuis [5]) [µg/mL]	MIC (Haemophilus parasuis [6]) [µg/mL]	MIC (Haemophilus parasuis [7]) [µg/mL]	MIC (Haemophilus parasuis [8]) [µg/mL]	MIC (Haemophilus parasuis [9]) [µg/mL]	MIC (Haemophilus parasuis [10]) [µg/mL]	MIC (Haemophilus parasuis [11]) [µg/mL]	MIC (Haemophilus parasuis [12]) [µg/mL]
CC1(C)S[C@@H]2[C@H](NC(=O)[C@H](N)c3ccc(O)cc3)C(=O)N2[C@H]1C(=O)O [AMOXICILLIN]	> 256	> 256	4 (≈ 10.9 µM)	> 256	≤ 2	≤ 2	> 256	> 256	> 256	> 256	> 256	> 256
N[C@@H](C(=O)N[C@@H]1C(=O)N2C(C(=O)O)=C(Cl)CS[C@H]12)c1ccccc1 [CEFACLOR ANHYDROUS]	> 16	> 16	8 (≈ 21.8 µM)	128 (≈ 348 µM)	≤ 1	≤ 1	> 16	> 16	> 16	> 16	> 16	> 16
CO/N=C(\C(=O)N[C@@H]1C(=O)N2C(C(=O)O)=C(COC(C)=O)CS[C@H]12)c1csc(N)n1 [CEFOTAXIME]	0.06 (≈ 0.132 µM)	0.06 (≈ 0.132 µM)	0.06 (≈ 0.132 µM)	0.06 (≈ 0.132 µM)	≤ 0.03	≤ 0.03	0.06 (≈ 0.132 µM)	0.06 (≈ 0.132 µM)	≤ 0.03	0.06 (≈ 0.132 µM)	0.06 (≈ 0.132 µM)	0.12 (≈ 0.263 µM)
Cc1onc(-c2ccccc2)c1C(=O)N[C@@H]1C(=O)N2[C@@H]1SC(C)(C)[C@@H]2C(=O)O [OXACILLIN]	≤ 0.25	≤ 0.25	> 4	> 4	≤ 0.25	≤ 0.25	≤ 0.25	≤ 0.25	≤ 0.25	≤ 0.25	≤ 0.25	≤ 0.25
